Experimental data pooled from the literature.
Compare with care: the assays were run in different laboratories.
RPS6KB2: Ribosomal protein S6 kinase beta-2 (RPS6KB2, Homo sapiens, UniProt Q9UBS0)
ADORA1: Adenosine receptor A1 (ADORA1, Homo sapiens, UniProt P30542)
AXL: Tyrosine-protein kinase receptor UFO (AXL, Homo sapiens, UniProt P30530)

`COc1nc(-c2cccc(-c3ccccc3)c2C)ccc1CNCCNC(=O)CCCCCCCCCCC(=O)N1CCN(CCNC(=O)c2cc3c(=O)n4cccc(C)c4nc3n(CCc3cccs3)c2=N)CC1` has a Dmax of 53.9% (Programmed cell death 1 ligand 1 (CD274, Homo sapiens, UniProt Q9NZQ7); protein level, degrader, western blot; HL-60; 1 µM).
`COc1ccc2oc(-c3ccc4nc(N)oc4c3)c/c(=N\c3ccccc3NC(=O)CCN)c2c1` has a remaining binding of 93% (RPS6KB2; binding; 1 µM).
`Cc1cc(F)cc2c(CCC(=O)N[C@@H]3C(=O)NC[C@H]3O)c(-c3ccc(F)cc3)[nH]c12` has an inhibition of 4% (ADORA1; cell-free assay; 10 µM).
With `CCN1/C(=C/C(C)=O)Sc2ccc(F)cc21` the inhibition was 2.48% (ADORA1; ligand displacement, radioligand; 10 µM).
`NC/C(=C\F)COc1cccc(Cn2c(=S)[nH]c(=O)c3[nH]cnc32)c1` gave an inhibition of less than 50% (ADORA1; ligand displacement, radioligand; 10 µM).
`C#Cc1cc(-c2cc(Nc3nc(N[C@@H](C)c4ccc(F)cn4)ncc3Cl)n[nH]2)ccc1C=O` has an inhibition of 17.4% (RAC-gamma serine/threonine-protein kinase (AKT3, Homo sapiens, UniProt Q9Y243); enzyme activity, inhibitor; 0.2 µM).
For `CC(C)C[C@H](NC(=O)CNC(=O)[C@H](Cc1ccc(O)cc1)NC(=O)[C@H](CO)NC(=O)[C@H](Cc1c[nH]c2ccccc12)NC(=O)[C@H](Cc1c[nH]cn1)NC(=O)[C@@H]1CCC(=O)N1)C(=O)N[C@@H](CCCNC(=N)N)C(=O)N1CCC[C@H]1C(=O)NCC(N)=O`, the Emax was 100% (Gonadotropin-releasing hormone receptor (GNRHR, Homo sapiens, UniProt P30968); inositol phosphate, agonist, TR-FRET; HEK-293T; 1 h).
`C1=C/COCc2cc(ccc2OCCN2CCCC2)Nc2nccc(n2)-c2cccc(c2)COC/1` has a remaining binding of 100% (Ephrin type-A receptor 4 (EPHA4, Homo sapiens, UniProt P54764); binding; 0.1 µM).
With `C#Cc1cnc(Nc2ccc(CO)cc2)nc1Nc1ccccc1C(=O)NC` the remaining activity was 1.65% (AXL; enzyme activity, inhibitor; 1 µM).
`CCCCC(=O)Nc1ccc(-c2ccc3ncn(CCC)c(=O)c3c2)cn1` has a remaining binding of 86% (Serine/threonine-protein kinase 32A (STK32A, Homo sapiens, UniProt Q8WU08); binding, competition with immobilised ligand; 0.5 µM).
The remaining activity of `CS(=O)(=NC#N)c1ccccc1Nc1nc(Nc2ccnc(CO)c2)ncc1Cl` (stereo not drawn) is reported as 14.7% (AXL; enzyme activity, inhibitor; 1 µM).
The inhibition of `Cc1cc(O)c(-c2ccc([C@@H](C)CN(C)C)cc2)c2c1[nH]c(=O)c1sccc12` is reported as -3.41% (RPS6KB2; enzyme activity, inhibitor; 0.1 µM).
